Data published in ChEMBL document CHEMBL1133331, “Guanylpiperidine peptidomimetics: potent and selective bis-cation inhibitors of factor Xa” (Bioorg Med Chem Lett, 2000).

Legend:
[1] = molecular target: T1, Coagulation factor X (Homo sapiens, UniProt P00742); test: In vitro inhibition of human Coagulation factor X.
[2] = Concentration required to inhibit the activation of human prothrombin in a preformed complex of factor Xa, factor IIa and phospholipid in vitro; settings: in the assay text read “factor Va” for “factor IIa”
Outline: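 The assembled prothrombinase complex was assayed with its natural substrate, prothrombin, to measure inhibition of prothrombin activation. IC50 is the concentration giving 50% inhibition.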

[3] = molecular target: Prothrombin (Homo sapiens, UniProt P00734); test: In vitro inhibition of human thrombin.
Outline: (§1)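 Purified human enzymes (plasmin, thrombin/factor IIa, trypsin) were each tested for inhibitor-dependent cleavage of a chromogenic substrate. IC50 is the concentration that blocks 50% of substrate cleavage.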

[4] = molecular target: Serine protease 1 (Homo sapiens, UniProt P07477); test: In vitro inhibition of human trypsin.; outline: as §1
[5] = molecular target: Plasminogen (Homo sapiens, UniProt P00747); test: In vitro inhibition of human plasmin.; outline: as §1
[6] = Ratio of inhibitory concentration of prothrombinase to that of human factor Xa was determined
[7] = molecular target: T1, Coagulation factor X; test: Concentration required for classical fast inhibition of cleavage of the chromogenic substrate by human enzyme Coagulation factor X in vitro
[8] = molecular target: T1, Coagulation factor X; test: In vitro inhibitory activity against human Coagulation factor X
[9] = molecular target: T1, Coagulation factor X; test: Concentration required to inhibit the cleavage of the chromogenic substrate by human enzyme Coagulation factor X in vitro

Chain of Serine protease 1 (P07477 whole entry): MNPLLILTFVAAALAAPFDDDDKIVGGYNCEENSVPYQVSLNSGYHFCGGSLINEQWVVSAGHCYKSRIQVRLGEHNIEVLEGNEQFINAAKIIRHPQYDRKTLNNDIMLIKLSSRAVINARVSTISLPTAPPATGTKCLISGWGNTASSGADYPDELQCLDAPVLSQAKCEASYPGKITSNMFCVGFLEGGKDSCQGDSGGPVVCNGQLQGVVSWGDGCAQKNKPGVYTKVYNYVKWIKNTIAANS
T1 sequence (P00742 41-179 limits assumed): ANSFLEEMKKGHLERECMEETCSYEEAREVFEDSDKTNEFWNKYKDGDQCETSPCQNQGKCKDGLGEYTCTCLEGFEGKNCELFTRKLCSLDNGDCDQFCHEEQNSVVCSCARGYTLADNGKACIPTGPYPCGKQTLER
T1 sequence (P00742 235-488 limits assumed): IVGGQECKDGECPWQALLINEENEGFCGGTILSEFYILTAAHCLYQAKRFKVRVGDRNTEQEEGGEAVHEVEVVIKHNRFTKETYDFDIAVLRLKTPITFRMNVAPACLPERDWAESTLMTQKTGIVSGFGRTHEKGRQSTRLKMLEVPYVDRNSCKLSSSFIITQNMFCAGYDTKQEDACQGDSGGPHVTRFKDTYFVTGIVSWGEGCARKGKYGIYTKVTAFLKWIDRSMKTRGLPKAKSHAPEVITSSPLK
Chain of Plasminogen (P00747 97-580 limits assumed): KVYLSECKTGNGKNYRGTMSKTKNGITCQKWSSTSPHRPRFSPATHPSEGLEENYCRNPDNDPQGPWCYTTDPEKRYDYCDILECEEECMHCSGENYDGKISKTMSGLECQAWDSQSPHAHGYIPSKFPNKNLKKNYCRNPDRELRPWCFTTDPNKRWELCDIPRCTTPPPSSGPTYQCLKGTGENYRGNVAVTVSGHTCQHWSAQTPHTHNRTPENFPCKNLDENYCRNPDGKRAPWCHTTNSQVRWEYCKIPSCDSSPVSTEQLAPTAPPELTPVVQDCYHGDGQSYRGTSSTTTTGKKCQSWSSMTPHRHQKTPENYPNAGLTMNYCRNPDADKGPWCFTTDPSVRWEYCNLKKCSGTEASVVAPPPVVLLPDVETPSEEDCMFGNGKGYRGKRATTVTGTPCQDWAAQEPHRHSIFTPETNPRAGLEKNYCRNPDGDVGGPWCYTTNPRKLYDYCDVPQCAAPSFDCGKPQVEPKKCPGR
Chain of Plasminogen (P00747 581-810 limits assumed): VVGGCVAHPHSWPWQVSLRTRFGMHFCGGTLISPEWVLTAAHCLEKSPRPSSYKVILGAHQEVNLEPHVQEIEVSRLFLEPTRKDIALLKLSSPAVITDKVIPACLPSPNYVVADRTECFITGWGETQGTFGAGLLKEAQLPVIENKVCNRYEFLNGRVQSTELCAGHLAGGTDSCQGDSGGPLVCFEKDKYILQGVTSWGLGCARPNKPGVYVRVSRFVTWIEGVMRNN

IC50 [1] [nM] | IC50 [2] [nM] | IC50 [3] [nM] | IC50 [4] [nM] | IC50 [5] [nM] | Ratio [6] | Ki [7] [nM] | Ki [8] [nM] | IC50 [9] [nM] | SMILES
1.2 | 4.2 | > 2500 | 120 | 919 | – | – | – | – | N=C(N)N1CCCC(C[C@@H](NS(=O)(=O)Cc2ccccc2)C(=O)NCC(=O)N[C@H]2CCCN(C(=N)N)C2O)C1 (single isomer, unassigned) [listing 1 of 2 here]
0.9 | 3.4 | – | – | – | – | – | – | – | N=C(N)NCCC[C@@H](NC(=O)OCc1ccccc1)C(=O)NCC(=O)N[C@H]1CCCN(C(=N)N)C1O (stereo in doubt) [listing 1 of 2 here]
4.2 | – | 352 | 33 | > 2500 | – | – | – | – | N=C(N)N1CCCC(C[C@@H](NS(=O)(=O)Cc2ccccc2C(=O)O)C(=O)NCC(=O)N[C@H]2CCCN(C(=N)N)C2O)C1 (stereo in doubt)
1.08 | – | > 2500 | 124 | 894 | – | – | – | – | COC(=O)c1ccccc1CS(=O)(=O)N[C@H](CC1CCCN(C(=N)N)C1)C(=O)NCC(=O)N[C@H]1CCCN(C(=N)N)C1O (stereo in doubt; form 2)
– | – | – | – | – | 3.6 | – | – | – | N=C(N)N1CCCC(C[C@@H](NS(=O)(=O)Cc2ccccc2)C(=O)NCC(=O)N[C@H]2CCCN(C(=N)N)C2O)C1 (stereo in doubt) [listing 1 of 2 here]
0.83 | 3.1 | > 2500 | 169 | 869 | 3.7 | – | – | – | N=C(N)N1CCC(C[C@@H](NS(=O)(=O)Cc2ccccc2)C(=O)NCC(=O)N[C@H]2CCCN(C(=N)N)C2O)CC1 (some centres undefined)
4.3 | 14 | > 2500 | 211 | 231 | 0.9 | 16 | – | – | N=C(N)N1CCC(C[C@@H](NS(=O)(=O)Cc2cccc(C(=O)O)c2)C(=O)NCC(=O)N[C@H]2CCCN(C(=N)N)C2O)CC1 (some centres undefined)
– | – | > 2500 | 412 | > 2500 | – | – | 23 | – | COC(=O)N[C@H](CC1CCN(C(=N)N)CC1)C(=O)NCC(=O)N[C@H]1CCCN(C(=N)N)C1O (some centres undefined)
0.92 | 3.3 | > 2500 | 31 | 726 | – | – | – | – | N=C(N)N1CCCC(C[C@@H](NS(=O)(=O)Cc2ccccc2)C(=O)NCC(=O)N[C@H]2CCCN(C(=N)N)C2O)C1 (stereo in doubt) [listing 2 of 2 here]
1.1 | – | > 2500 | 25 | 678 | – | – | – | – | N=C(N)N1CCC(C(NS(=O)(=O)Cc2ccccc2)C(=O)NCC(=O)N[C@H]2CCCN(C(=N)N)C2O)CC1 (some centres undefined)
– | – | – | – | – | 2 | – | – | – | N=C(N)N1CCCC(C[C@@H](NS(=O)(=O)Cc2ccccc2)C(=O)NCC(=O)N[C@H]2CCCN(C(=N)N)C2O)C1 (single isomer, unassigned) [listing 2 of 2 here]
– | – | – | – | – | 0.23 | – | – | – | N=C(N)NCCC[C@@H](NC(=O)OCc1ccccc1)C(=O)NCC(=O)N[C@H]1CCCN(C(=N)N)C1O (single isomer, unassigned) [listing 1 of 2 here]
1.37 | – | 1100 | 15 | 1950 | – | – | – | – | COC(=O)c1ccccc1CS(=O)(=O)N[C@H](CC1CCCN(C(=N)N)C1)C(=O)NCC(=O)N[C@H]1CCCN(C(=N)N)C1O (stereo in doubt; form 1)
– | – | – | – | – | 3.8 | – | – | – | N=C(N)NCCC[C@@H](NC(=O)OCc1ccccc1)C(=O)NCC(=O)N[C@H]1CCCN(C(=N)N)C1O (stereo in doubt) [listing 2 of 2 here]
2.1 | – | > 2500 | 240 | 2500 | – | – | – | – | N=C(N)N1CCCC(C[C@@H](NS(=O)(=O)Cc2ccccc2C(=O)O)C(=O)NCC(=O)N[C@H]2CCCN(C(=N)N)C2O)C1 (single isomer, unassigned)
2.2 | – | > 2500 | 145 | 387 | – | – | – | – | COC(=O)c1cccc(CS(=O)(=O)N[C@H](CC2CCN(C(=N)N)CC2)C(=O)NCC(=O)N[C@H]2CCCN(C(=N)N)C2O)c1 (some centres undefined)
34.9 | – | > 2500 | 115 | > 2500 | – | – | – | – | N=C(N)NCCC[C@@H](NC(=O)OCc1ccccc1)C(=O)NCC(=O)N[C@H]1CCCN(C(=N)N)C1O (stereo in doubt; 1)
35 | 7.9 | – | – | – | – | – | – | – | N=C(N)NCCC[C@@H](NC(=O)OCc1ccccc1)C(=O)NCC(=O)N[C@H]1CCCN(C(=N)N)C1O (single isomer, unassigned) [listing 2 of 2 here]
0.94 | – | > 2500 | 147 | 965 | – | – | – | – | COC(=O)c1ccccc1CS(=O)(=O)N[C@H](CC1CCN(C(=N)N)CC1)C(=O)NCC(=O)N[C@H]1CCCN(C(=N)N)C1O (some centres undefined)
2.6 | 69 | > 2500 | 537 | 872 | 3 | 23 | – | – | N=C(N)N1CCC(C[C@@H](NS(=O)(=O)Cc2ccccc2-n2cnnn2)C(=O)NCC(=O)N[C@H]2CCCN(C(=N)N)C2O)CC1 (some centres undefined)
0.9 | – | > 2500 | 75 | 1190 | – | – | – | – | N=C(N)NCCC[C@@H](NS(=O)(=O)Cc1ccccc1)C(=O)NCC(=O)N[C@H]1CCCN(C(=N)N)C1O (some centres undefined)
5.7 | 12 | > 2500 | 447 | 2500 | 2.3 | – | – | 5.3 | N=C(N)N1CCC(C[C@@H](NS(=O)(=O)Cc2ccccc2C(=O)O)C(=O)NCC(=O)N[C@H]2CCCN(C(=N)N)C2O)CC1 (some centres undefined)
– | – | > 2500 | 158 | 1440 | – | – | 16 | – | CCOC(=O)c1ccc(CCOC(=O)N[C@H](CC2CCN(C(=N)N)CC2)C(=O)NCC(=O)N[C@H]2CCCN(C(=N)N)C2O)cc1 (some centres undefined)
